# EP2 modulator: modulates human prostaglandin E2 receptor EP2 signaling | P43116 | EP2-expressing cells, cAMP HTRF FRET, PGE2 co-stimulation | induction, % at 25 µM | 260,000 compounds, 0.83% hits;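 active = compounds whose cAMP rise, as percent of the full-agonist control response, exceeds 60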;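 note: rat C6 glioma line stably carrying human EP2 under a CMV promoter; the protocol text gives 20 µM as final concentration; 100% = response of wells given 1 µM PGE2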
# CHO parental Ca: signal in parental CHO cells, OX1R antagonist counter-screen | parental CHO-K1, ATP-induced calcium, Fluo-8 fluorescence | 330,000 compounds, 0.63% hits | AID 463079 | inhibition, % at 5.6 µM;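 active = inhibition above that plate's mean sample inhibition plus 3 SD, cut at about 26% in these data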;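 note: 0% = ATP-challenged DMSO wells and 100% = DMSO wells without ATP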
#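 Assay system: untransfected parental CHO cell line. Also added: ATP agonist challenge. Dosing: one dose, 5.6 µM nominal. Measured by: Fluo-8 fluorescence. Read-out: % inhibition. Benchmarks: ATP wells versus no-ATP DMSO wells. Repeats: no replicates.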
# OX1R antag-1: antagonists of human orexin 1 receptor (OX1R). AID 485270. 330,000 compounds, 1.8% hits. inhibition, % at 6.6 µM. OX1R-expressing cells, FRET antagonist read-out; in the data active = inhibition mostly above about 38%, no sharp cut-off; inactive = mostly below about 40%;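 note: 0% = agonist challenge alone and 100% = reference antagonist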
# Target sequence (O43613 whole entry, looked up): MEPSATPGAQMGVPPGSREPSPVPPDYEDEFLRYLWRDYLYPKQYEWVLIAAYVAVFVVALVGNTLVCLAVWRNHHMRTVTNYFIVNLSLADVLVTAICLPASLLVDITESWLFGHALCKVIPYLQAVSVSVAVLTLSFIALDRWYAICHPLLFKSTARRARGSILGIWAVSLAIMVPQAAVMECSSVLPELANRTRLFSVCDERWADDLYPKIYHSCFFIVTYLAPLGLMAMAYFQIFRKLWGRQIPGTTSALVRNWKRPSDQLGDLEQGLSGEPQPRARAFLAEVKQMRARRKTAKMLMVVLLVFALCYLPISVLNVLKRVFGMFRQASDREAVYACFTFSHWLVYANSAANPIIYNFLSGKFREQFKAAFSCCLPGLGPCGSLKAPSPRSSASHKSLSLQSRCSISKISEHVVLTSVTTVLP
# EP2 antag: blocks the human prostaglandin E2 receptor EP2. P43116. C6 glioma cells expressing human EP2, cAMP TR-FRET; cells stimulated with saturating PGE2. inhibition, % at 25 µM. 260,000 compounds, 0.52% hits. AID 1422;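 active = percent inhibition above 40 after rounding to a whole number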;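 note: rat C6 glioma host cells with rolipram phosphodiesterase inhibitor present; the protocol text gives 20 µM as final concentration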
# GPR7 antag: antagonists of human GPR7 (neuropeptides B/W receptor 1). P48145. GPR7-expressing cells, fluorescence antagonist assay. inhibition, % at 4.4 µM. 290,000 compounds, 1.1% hits. AID 1861; in the data active = inhibition above about 16%, passing the limit was not always enough;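 note: cells stimulated with the agonist NPW; 0% = agonist with vehicle and 100% = vehicle without agonist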
# OX1R antag-2: blocks the human orexin 1 receptor; CHO/OX1R cells, Fluo-8 calcium fluorescence, orexin A; inhibition, % at 5 µM; 330,000 compounds, 0.43% hits;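 active = inhibition above its plate's threshold, mean inhibition of all tested compounds on the plate plus 3 SD, cut at about 37% in these data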;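 note: 0% = orexin A challenge wells and 100% = SB-334867-A antagonist wells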
# * marks the source's active call; other numbers are inactive results; / = no result given. A selection: hits, their analogues and other compounds. The true share with any hit is near 3.7%.
SMILES,EP2 modulator,CHO parental Ca,OX1R antag-1,EP2 antag,GPR7 antag,OX1R antag-2
CCSc1nnc2nc3[nH]c4c(C)cccc4c3nn12,36,-2,58,6,-9,-3
O=C1CCCC(O)=C1N=Nc1cccc(C(=O)O)c1,0,8,70*,5,-3,-19
CCn1cc([N+](=O)[O-])c(C(=O)N2CCCC2)n1,2,/,/,8,-10,/
Cc1cc(NC(=O)CSc2nc3ccccc3cc2C#N)no1,/,1,27,/,-9,-5
CC[n+]1cc(-c2ccccc2)nc(N2CCOCC2)n1,1,-5,51*,25,-2,3
COCCn1nnnc1C(c1ccc(OC)cc1OC)N1CCN(c2ccccc2)CC1 (stereo unspecified),-4,-17,17,8,4,-38
Cc1cc(=O)[nH]c(SCC(=O)Nc2ccc(N(C)C)cc2)n1,-40,/,/,8,/,/
CCOC(=O)CSc1nnc2c3ccccc3nc(Cc3ccccc3)n12,65*,/,/,9,/,/
CCCCn1c(N)c(Sc2ccccc2[N+](=O)[O-])c(=O)[nH]c1=O,/,-5,55*,/,-6,-23
CCOc1ccc2nc(N3CCC(C(=O)NCCCN4CCOCC4)CC3)sc2c1,3,5,9,8,-8,-15
COc1ccccc1-n1c(-c2ccccc2)c[n+]2c1CCc1ccccc1-2,-15,6,21,11,28*,-25
CCOc1ccc(-c2nc(-c3cccs3)c(CC(=O)O)s2)cc1OC,-3,-4,38*,15,4,-7
Cc1ccc(C)c(N2CCN(CC(=O)Nc3ccc([N+](=O)[O-])cc3C(=O)Nc3ccccc3F)CC2)c1,54,-22,15,-1,-6,-33
COc1cccc2c(=O)ccoc12,12,-5,13,0,3,-22
CN(CC(=O)NCc1cccs1)S(=O)(=O)c1cccc2nsnc12,-23,-1,51*,12,0,-11
CC(=O)Nc1ccc(N=c2cc([N+](=O)[O-])cc(Cl)n2O)cc1,/,-2,66*,/,5,-5
NC(=O)CN1C(=O)NC2(CCOc3ccccc32)C1=O (stereo unspecified),/,4,5,/,-1,-14
CCC(c1nnnn1Cc1ccc2c(c1)OCO2)N1CCN(C2CCCCC2)CC1 (stereo unspecified),8,/,/,13,/,/
Cc1ccccc1S(=O)(=O)c1c(C)cc(C)n(C)c1=O,-4,-3,15,-1,-3,-12
CCCOc1ccc(/C=N/NC(=O)CN(c2ccc(OCC)cc2)S(C)(=O)=O)cc1,53,-13,5,8,-12,-46
O=C(N/N=C/c1ccccc1OC(=O)N1CCOCC1)c1cccs1,-22,-8,4,16,-7,-8
Cc1ccccc1Cn1nc(C)c(NC(=O)/C=C/c2cnn(C)c2C)c1C,43,-11,5,12,-9,-18
O=[N+]([O-])c1ccccc1Nc1nc(-c2cccnc2)cs1,/,-17,60*,/,-14,0
CCOC(=O)Cn1c(C(F)(F)F)nc2nc(Cl)c(Cl)nc21,-33,/,/,40*,/,/
COc1ccccc1NC(=O)C1CCCN(S(=O)(=O)c2cccc3nsnc23)C1 (stereo unspecified),-18,-28,52,15,-7,-21
Nc1ccc2nc(-c3cccs3)[nH]c2c1,4,-13,7,93*,-6,-29
Cn1c(SCC(=O)N2CCOCC2)nnc1-c1cnccn1,21,-5,3,5,-4,-1
CCOC(=O)N1CCC(Nc2ncnc3c2cnn3-c2ccc(Cl)cc2)CC1,-9,/,/,8,-9,/
